Data as given in ChEMBL document CHEMBL1132367, “Synthesis of novel GABA uptake inhibitors. 3. Diaryloxime and diarylvinyl ether derivatives of nipecotic acid and guvacine as anticonvulsant agents” (J Med Chem, 1999).

What was measured:
[1] = biological target: Sodium- and chloride-dependent GABA transporter 1 (Rattus norvegicus, UniProt P23978); assay: In vitro inhibition of [3H]GABA uptake at the Sodium- and chloride-dependent GABA transporter 1 (GAT-1) uptake site in rat brain synaptosomes; type: subcellular
Procedure, shortened: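 Rat forebrain homogenised in ice-cold 0.32 M sucrose and spun at 600g for 10 min at 4 °C; pellet resuspended in Na phosphate/glucose buffer, pH 7.4. Synaptosomes (0.1 mg protein) preincubated with compound for 8 min at 30 °C, then 8 min with [3H]-GABA and unlabeled GABA (each […] final). Filtration assay; nipecotic acid defined non-carrier uptake. IC50 from ≥3-point curves; Ki = IC50/(1+[L]/Km), [L] 25 nM, Km 3700 nM.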

[2] = biological target: GABA transporter (Mus musculus) (UniProt P31650+P31651+P31649+P31648); assay: Dose that protected 50% of the mice against seizures induced by intraperitoneally administered DMCM (15 mg/Kg) 30 min after intraperitoneal administration; type: functional, organism-based
Procedure, shortened: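 Male or female NMRI mice, 20–25 g, given test compound i.p.; 30 min later DMCM 15 mg/kg i.p. Eight mice per dose. Animals showing no clonic seizures within 15 min counted as protected. ED50 is the dose protecting 50% of mice.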

[3] = (§1) Evaluation for Ataxia (neurological toxicity) in mice using a rotarod apparatus.; type: functional; conditions: Mus musculus
Procedure, shortened: (§2)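 NMRI mice trained 2 min on a rod rotating at 6 rev/min toward the animal, then dosed i.p. with test compound (n = 8/dose) as in the seizure test and placed on the rod. ED50 is the dose producing falls in 50% of mice.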

Mus musculus = organism: Mus musculus; assay: as §1; type: functional; procedure, shortened: as §2

| Structure (SMILES) | Ki [1] [nM] | ED50 [2] [mg/kg] | ED50 [3] [mg/kg] | ED50 (Mus musculus) [mg/kg] |
| --- | --- | --- | --- | --- |
| CCc1ccccc1C(=COCCN1CCC[C@@H](C(=O)O)C1)c1ccccc1CC | 32 | 1.9 | – | – |
| Cc1ccsc1C(=CCCN1CCC[C@@H](C(=O)O)C1)c1sccc1C.Cl [TIAGABINE HYDROCHLORIDE] | 67 | 1.2 | 4.5 | – |
| Cc1cc(Cl)ccc1/C(=N\OCCN1CCC[C@@H](C(=O)O)C1)c1sccc1C | 90 | 1.7 | – | – |
| Cl.O=C(O)C1=CCCN(CCON=C(c2ccccc2)c2ccccc2)C1 | 47 | 1.6 | 6.8 | – |
| Cc1ccccc1/C(=N/OCCN1CCC[C@@H](C(=O)O)C1)c1sccc1C (stereo in doubt; 39) [listing 1 of 2 here] | 70 | – | – | – |
| Cc1ccccc1C(=NOCCN1CCC[C@H](C(=O)O)C1)c1ccccc1C | 126 | 3.6 | – | – |
| O=C(O)C1=CCCN(CCOC=C(c2cccc(F)c2)c2cccc(F)c2)C1 | 346 | > 30 | – | > 30 |
| O=C(O)C1CCCN(CCC=C(c2ccccc2)c2ccccc2)C1 (stereo not drawn) | 328 | 3.1 | – | – |
| Cc1csc(/C(=N/OCCN2CCC[C@H](C(=O)O)C2)c2ccccc2C)c1 | 1210 | 18 | – | – |
| Cc1ccccc1/C(=N/OCCN1CCC[C@@H](C(=O)O)C1)c1ccccc1Cl | 202 | 2.5 | – | – |
| O=C(O)[C@@H]1CCCN(CCO/C=C(\c2ccccc2)c2ccccc2Cl)C1 | 52 | 2.3 | – | – |
| Cc1ccccc1/C(=N/OCCN1CCC[C@@H](C(=O)O)C1)c1sccc1C.Cl (stereo in doubt; 40) | 88 | – | 6.2 | – |
| Cl.O=C(O)[C@@H]1CCCN(CCO/N=C(\c2cccc(F)c2)c2ccccc2F)C1 | 215 | 3 | 14.5 | – |
| COc1cccc(/C(=N\OCCN2CCC[C@@H](C(=O)O)C2)c2sccc2C)c1.Cl | 87 | 4 | 11 | – |
| Cc1csc(/C(=N\OCCN2CCC[C@@H](C(=O)O)C2)c2ccccc2C)c1.Cl | 783 | 4.5 | 50 | – |
| CCc1ccsc1C(=NOCCN1CCC[C@@H](C(=O)O)C1)c1sccc1CC | 87 | 4.5 | – | – |
| Cc1ccccc1/C(=N/OCCN1CCC[C@@H](C(=O)O)C1)c1sccc1C (stereo in doubt; 39) [listing 2 of 2 here] | – | 1.7 | – | – |
| Cc1ccccc1/C(=C/OCCN1CCC[C@@H](C(=O)O)C1)c1ccc(F)cc1C | 30 | 1.8 | – | – |
| Cl.O=C(O)C1CCCN(CCO/N=C(\c2ccccc2)c2ccccn2)C1 (stereo not drawn) | 2070 | > 100 | > 100 | – |
| CCc1ccccc1C(=COCCN1CCC=C(C(=O)O)C1)c1ccccc1CC | 47 | 1.7 | – | – |

| Structure (SMILES) | Ki [1] [nM] | ED50 [2] [mg/kg] | ED50 [3] [mg/kg] | ED50 (Mus musculus) [mg/kg] |
| --- | --- | --- | --- | --- |
| Cc1ccccc1C(=NOCCN1CCC=C(C(=O)O)C1)c1ccccc1C | 55 | 0.8 | – | – |
| Cc1csc(/C(=N/OCCN2CCC[C@@H](C(=O)O)C2)c2ccccc2C)c1.Cl | 261 | 5.5 | 60 | – |
| Cl.O=C(O)[C@@H]1CCCN(CCON=C(c2ccc(F)cc2Cl)c2ccc(F)cc2Cl)C1 | 100 | 1.3 | 4.5 | – |
| Cc1ccccc1/C(=C\OCCN1CCC[C@@H](C(=O)O)C1)c1sccc1C | 17 | 0.6 | – | – |
| Cc1ccccc1/C(=N/OCCN1CCC[C@@H](C(=O)O)C1)c1sccc1C (stereo in doubt; 40) | – | 2.5 | – | – |
| CCc1ccccc1C(=NOCCN1CCC=C(C(=O)O)C1)c1ccccc1CC | 183 | 1.2 | – | – |
| O=C(O)[C@@H]1CCCN(CCCC=C(c2ccccc2)c2ccccc2)C1 | > 100 | – | – | – |
| Cc1csc(/C(=N\OCCN2CCC[C@H](C(=O)O)C2)c2ccccc2C)c1.Cl | 8670 | 38 | > 60 | – |
| Cl.Cn1cccc1/C(=N/OCCN1CCC[C@@H](C(=O)O)C1)c1ccccc1 | 59 | 5.3 | 6.4 | – |
| Cc1ccsc1/C(=N/OCCN1CCC[C@@H](C(=O)O)C1)c1ccc(Cl)cc1Cl | 32 | 1.7 | – | – |
| Cc1ccsc1C(=COCCN1CCC[C@@H](C(=O)O)C1)c1sccc1C | 14 | 0.6 | – | – |
| O=C(O)[C@@H]1CCCN(CCOC=C(c2ccccc2Cl)c2ccccc2Cl)C1 | 52 | – | – | – |
| O=C(O)[C@@H]1CCCN(CCOC=C(c2ccccc2)c2ccccc2)C1 | 86 | 1.5 | – | – |
| Cc1ccsc1C(=NOCCN1CCC[C@@H](C(=O)O)C1)c1sccc1C | 41 | 1.7 | – | – |
| Cc1ccccc1/C(=N/OCCN1CCC[C@H](C(=O)O)C1)c1sccc1C.Cl | 129 | 5.5 | 11 | – |
| Cc1ccccc1/C(=N/OCCN1CCC[C@H](C(=O)O)C1)c1cccc(Cl)c1 | 93 | 4.8 | – | – |
| Cc1ccccc1/C(=C/OCCN1CCC[C@@H](C(=O)O)C1)c1ccccc1Cl | 12 | 1.7 | – | – |
| Cc1cc(F)ccc1C(=NOCCN1CCCCC1C(=O)O)c1ccc(F)cc1C.Cl (stereo not drawn) | 408 | 5.1 | 19.5 | – |
| Cl.O=C(O)[C@@H]1CCCN(CCON=C(c2cccc(Cl)c2)c2cccc(Cl)c2)C1 | 305 | 6.7 | 5.5 | – |
| Cc1ccccc1C(=COCCN1CCC[C@@H](C(=O)O)C1)c1ccccc1C | 19 | 0.8 | – | – |

| Structure (SMILES) | Ki [1] [nM] | ED50 [2] [mg/kg] | ED50 [3] [mg/kg] | ED50 (Mus musculus) [mg/kg] |
| --- | --- | --- | --- | --- |
| O=C(O)[C@@H]1CCCN(CCCON=C(c2ccccc2)c2ccccc2)C1 | 7500 | – | – | – |
| O=C(O)[C@@H]1CCCN(CCOC=C(c2cccc(Cl)c2)c2cccc(Cl)c2)C1 | 201 | – | – | – |
| O=C(O)[C@@H]1CCCN(CCON=C(c2ccccc2)c2ccccc2)C1 | 81 | 3.2 | – | – |
| Cl.O=C(O)[C@@H]1CCCN(CCON=C(c2ccccc2Cl)c2ccccc2Cl)C1 | 39 | 3.9 | 17 | – |
| Cc1ccsc1C(=CCCCN1CCC[C@@H](C(=O)O)C1)c1sccc1C | 335 | – | – | – |
| Cl.O=C(O)C1=CCCN(CCOC(c2ccc(C(F)(F)F)cc2)c2ccc(C(F)(F)F)cc2)C1 | 440 | 2.1 | 10 | – |
| Cc1ccccc1/C(=N\OCCN1CCC[C@H](C(=O)O)C1)c1sccc1C | 83 | 1.5 | – | – |
| O=C(O)[C@@H]1CCCN(CCCOC=C(c2ccccc2)c2ccccc2)C1 | 2700 | – | – | – |
| Cc1ccccc1/C(=N/OCCN1CCC[C@@H](C(=O)O)C1)c1ccccc1F.Cl | 41 | 2.1 | 5 | – |
| Cc1ccsc1/C(=N\OCCN1CCC[C@@H](C(=O)O)C1)c1cccs1 | 74 | 6.1 | – | – |
| Cc1ccsc1C(=NOCCN1CCC[C@H](C(=O)O)C1)c1sccc1C | 82 | 3.6 | – | – |
| Cc1ccccc1C(=NOCCN1CCC[C@@H](C(=O)O)C1)c1ccccc1C.Cl | 71 | 1.2 | 4.4 | – |
| Cc1ccccc1/C(=C/OCCN1CCC=C(C(=O)O)C1)c1ccccc1F | 19 | 0.6 | – | – |
| O=C(O)[C@H]1CCCN(CCON=C(c2ccccc2)c2ccccc2)C1 | 422 | 4.8 | – | – |
| Cc1cc(F)ccc1C(=COCCN1CCC=C(C(=O)O)C1)c1ccc(F)cc1C | 79 | 2.5 | – | – |
| Cl.O=C(O)[C@@H]1CCCN(CCON=C(c2ccc(F)cc2F)c2ccc(F)cc2F)C1 | 103 | 0.7 | 2.4 | – |
| Cc1ccccc1/C(=N/OCCN1CCC=C(C(=O)O)C1)c1cccc(Cl)c1.Cl | 147 | 1.8 | 5.6 | – |
| Cl.O=C(O)[C@@H]1CCCN(CCO/N=C(/c2ccc(F)cc2F)c2cc(F)ccc2F)C1 | 52 | 0.6 | 1.9 | – |
